Test results as given in ChEMBL document CHEMBL2331081, “Fragment-based drug design and identification of HJC0123, a novel orally bioavailable STAT3 inhibitor for cancer therapy” (Eur J Med Chem, 2013).
Calls of active or inactive are those of the source. No cut-off for these calls is given here.

Experiments:
PANC-1 = assay: CYtotoxicity against human PANC1 cells by MTS assay; assay type: functional, cell-based
How it was run: (§1)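 Cells seeded at 2×10^3/well, exposed to DMSO or 0.01, 0.1, 1, 5, 10 and 100 μM compound for 72 h. MTS reagent added, then OD at 550 nm read after 1 h at 37 °C. Quadruplicate wells per concentration.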

MCF7 = assay: CYtotoxicity against ER-positive human MCF7 cells by MTS assay; assay type: functional, cell-based; how it was run: as §1
MDA-MB-231 [1] = assay: CYtotoxicity against ER-negative human MDA-MB-231 cells by MTS assay; assay type: functional, cell-based; how it was run: as §1
ASPC1 = assay: CYtotoxicity against human AsPC1 cells by MTS assay; assay type: functional, cell-based; how it was run: as §1
MDA-MB-231 [2] = assay: Induction of apoptosis in human MDA-MB-231 cells assessed as viable cells at 5 uM after 48 hrs by annexin V-based flow cytometry (reference value: 90.62 %); assay type: functional; conditions: MDA-MB-231, 48 h, read-out: Activity
MDA-MB-231 [3] = assay: Cell cycle arrest in human MDA-MB-231 cells assessed as accumulation at S phase after 24 hrs by flow cytometry; assay type: functional, cell-based
MDA-MB-231 [4] = assay: Cell cycle arrest in human MDA-MB-231 cells assessed as accumulation at G2/M phase at 2.5 uM after 24 hrs by flow cytometry (reference value: 25.1 %); assay type: functional
MDA-MB-231 [5] = assay: Cell cycle arrest in human MDA-MB-231 cells assessed as accumulation at S phase at 1 uM after 24 hrs by flow cytometry (reference value: 16.7 %); assay type: functional
MDA-MB-231 [6] = assay: Cell cycle arrest in human MDA-MB-231 cells assessed as accumulation at S phase at 2.5 uM after 24 hrs by flow cytometry (reference value: 16.7 %); assay type: functional
[7] = target: Signal transducer and activator of transcription 3 (Homo sapiens) (UniProt P40763); assay: Inhibition of total STAT3 protein expression in human MDA-MB-231 cells at 5 uM after 48 hrs by Western blot analysis; assay type: cell-based
Signal transducer and activator of transcription 3 (Homo sapiens), sequence (P40763 whole entry): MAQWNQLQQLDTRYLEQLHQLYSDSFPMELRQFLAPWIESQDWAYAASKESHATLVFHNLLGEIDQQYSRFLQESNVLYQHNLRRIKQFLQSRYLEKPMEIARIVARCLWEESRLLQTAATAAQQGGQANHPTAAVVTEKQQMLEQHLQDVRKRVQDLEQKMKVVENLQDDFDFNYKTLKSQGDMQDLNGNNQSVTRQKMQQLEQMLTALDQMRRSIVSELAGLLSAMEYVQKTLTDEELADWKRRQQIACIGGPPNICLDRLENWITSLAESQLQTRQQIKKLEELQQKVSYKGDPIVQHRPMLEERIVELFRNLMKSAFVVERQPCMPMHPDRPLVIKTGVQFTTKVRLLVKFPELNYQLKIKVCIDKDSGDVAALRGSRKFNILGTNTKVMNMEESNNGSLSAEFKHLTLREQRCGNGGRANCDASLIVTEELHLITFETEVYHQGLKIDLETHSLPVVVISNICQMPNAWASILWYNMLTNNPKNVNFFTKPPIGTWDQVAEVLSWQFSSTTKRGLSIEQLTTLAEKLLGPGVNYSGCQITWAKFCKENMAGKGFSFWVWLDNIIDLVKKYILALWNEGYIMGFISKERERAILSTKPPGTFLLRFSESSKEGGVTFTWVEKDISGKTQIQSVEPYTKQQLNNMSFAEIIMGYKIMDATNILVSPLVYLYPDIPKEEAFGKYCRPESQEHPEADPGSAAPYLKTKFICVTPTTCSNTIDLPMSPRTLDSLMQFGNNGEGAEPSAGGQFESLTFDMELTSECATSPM
How it was run: (§2)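 Whole-cell lysates of treated MDA-MB-231 cells; 40 µg protein per lane run on 10% SDS-PAGE and transferred to nitrocellulose. Blocked in 5% milk/1% Tween 20 in TBS. Probed for pSTAT3-Y705 (1:3000), STAT3 (1:2000) and cleaved caspase-3 (1:2000), with β-actin as loading reference. Secondary antibody at 1:4000, ECL detection.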

MDA-MB-231 [8] = assay: Cell cycle arrest in human MDA-MB-231 cells assessed as accumulation at G0/G1 phase at 1 uM after 24 hrs by flow cytometry (reference value: 53.6 %); assay type: functional
[9] = target: Signal transducer and activator of transcription 3 (Homo sapiens) (UniProt P40763); assay: Inhibition of total STAT3 protein expression in human MDA-MB-231 cells at 5 uM after 24 hrs by Western blot analysis; assay type: cell-based; how it was run: as §2
MDA-MB-231 [10] = assay: Induction of apoptosis in human MDA-MB-231 cells assessed as early apoptotic cells at 5 uM after 48 hrs by annexin V-based flow cytometry (reference value: 4.16 %); assay type: functional
MDA-MB-231 [11] = assay: Induction of apoptosis in human MDA-MB-231 cells assessed as late apoptotic cells at 1 uM after 48 hrs by annexin V-based flow cytometry (reference value: 4.98 %); assay type: functional
MDA-MB-231 [12] = assay: Induction of apoptosis in human MDA-MB-231 cells assessed as late apoptotic cells at 2.5 uM after 48 hrs by annexin V-based flow cytometry (reference value: 4.98 %); assay type: functional
MDA-MB-231 [13] = assay: Induction of apoptosis in human MDA-MB-231 cells assessed as viable cells at 2.5 uM after 48 hrs by annexin V-based flow cytometry (reference value: 90.62 %); assay type: functional; conditions: MDA-MB-231, 48 h, read-out: Activity
MDA-MB-231 [14] = assay: Antiproliferative activity against human MDA-MB-231 cells assessed as change in cell morphology after 48 hrs by light microscopy; assay type: functional, cell-based
[15] = target: Signal transducer and activator of transcription 3 (Homo sapiens) (UniProt P40763); assay: Inhibition of STAT3 promoter activity in human MDA-MB-231 cells at 5 uM after 24 hrs by luciferase reporter gene assay relative to control; assay type: cell-based
How it was run: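 MDA-MB-231 cells seeded at 5×10^4/well in RPMI-1640 with 10% FBS and were transiently transfected 4 h after plating. Each well received 0.5 μg DNA: pSTAT3-Luc (95%) and renilla control vector (5%). Compound was added 5 h post-transfection for 24 h. Read-out is dual luciferase, as firefly/renilla ratio relative to DMSO control. Triplicate wells; representative of ≥3 independent experiments.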

[16] = target: Signal transducer and activator of transcription 3 (Homo sapiens) (UniProt P40763); assay: Inhibition of STAT3 phosphorylation at Tyr-705 in human MDA-MB-231 cells at 5 uM after 24 hrs by Western blot analysis; assay type: cell-based; how it was run: as §2
MDA-MB-231 [17] = assay: Induction of apoptosis in human MDA-MB-231 cells assessed as early apoptotic cells at 2.5 uM after 48 hrs by annexin V-based flow cytometry (reference value: 4.16 %); assay type: functional
MDA-MB-231 [18] = assay: Induction of apoptosis in human MDA-MB-231 cells assessed as dead cells at 5 uM after 48 hrs by annexin V-based flow cytometry (reference value: 0.24 %); assay type: functional
[19] = target: Signal transducer and activator of transcription 3 (Homo sapiens) (UniProt P40763); assay: Inhibition of STAT3 phosphorylation at Tyr-705 in human MDA-MB-231 cells at 5 uM after 48 hrs by Western blot analysis; assay type: cell-based; how it was run: as §2
MDA-MB-231 [20] = assay: Induction of apoptosis in human MDA-MB-231 cells assessed as late apoptotic cells at 5 uM after 48 hrs by annexin V-based flow cytometry (reference value: 4.98 %); assay type: functional
MDA-MB-231 [21] = assay: Induction of apoptosis in human MDA-MB-231 cells assessed as dead cells at 1 uM after 48 hrs by annexin V-based flow cytometry (reference value: 0.24 %); assay type: functional
MDA-MB-231 [22] = assay: Induction of apoptosis in human MDA-MB-231 cells assessed as dead cells at 2.5 uM after 48 hrs by annexin V-based flow cytometry (reference value: 0.24 %); assay type: functional
MDA-MB-231 [23] = assay: Cell cycle arrest in human MDA-MB-231 cells assessed as accumulation at G2/M phase at 1 uM after 24 hrs by flow cytometry (reference value: 25.1 %); assay type: functional
MDA-MB-231 [24] = assay: Cell cycle arrest in human MDA-MB-231 cells assessed as accumulation at G2/M phase at 5 uM after 24 hrs by flow cytometry (reference value: 25.1 %); assay type: functional
MDA-MB-231 [25] = assay: Cell cycle arrest in human MDA-MB-231 cells assessed as accumulation at G0/G1 phase at 5 uM after 24 hrs by flow cytometry (reference value: 53.6 %); assay type: functional
MDA-MB-231 [26] = assay: Induction of apoptosis in human MDA-MB-231 cells assessed as caspase-3 cleavage at 5 uM after 24 to 48 hrs by Western blot analysis; assay type: functional, cell-based; how it was run: as §2
MDA-MB-231 [27] = assay: Cell cycle arrest in human MDA-MB-231 cells assessed as accumulation at S phase at 5 uM after 24 hrs by flow cytometry (reference value: 16.7 %); assay type: functional
MDA-MB-231 [28] = assay: Induction of apoptosis in human MDA-MB-231 cells assessed as viable cells at 1 uM after 48 hrs by annexin V-based flow cytometry (reference value: 90.62 %); assay type: functional; conditions: MDA-MB-231, 48 h, read-out: Activity
MDA-MB-231 [29] = assay: Cell cycle arrest in human MDA-MB-231 cells assessed as accumulation at G0/G1 phase at 2.5 uM after 24 hrs by flow cytometry (reference value: 53.6 %); assay type: functional
MDA-MB-231 [30] = assay: Antitumor activity against human MDA-MB-231 cells xenografted in immunodeficient nude mouse assessed as reduction in tumor volume at 50 mg/kg, po administered 5 days a week; assay type: functional, organism-based; parameters: dose 50 mg/kg
How it was run: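 Female nude mice aged 4–6 weeks were used, housed in a barrier unit. Each mouse received 2.5×10^6 fresh MDA-MB-231 cells in 100 µL PBS into the 3rd mammary fat pad (orthotopic). Mice were randomized into 2 groups of 6–7. Oral dosing or vehicle (50% DMSO/50% PEG) started once tumors reached 200 mm³. Tumor volume measured daily, calculated as 0.5×L×W².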

Mus musculus = assay: Toxicity in human MDA-MB-231 cells xenografted immunodeficient nude mouse assessed as change in body weight at 50 mg/kg, po; conditions: in vivo
MDA-MB-231 [31] = assay: Induction of apoptosis in human MDA-MB-231 cells assessed as early apoptotic cells at 1 uM after 48 hrs by annexin V-based flow cytometry (reference value: 4.16 %); assay type: functional

O=C(Nc1ccc2c(c1)S(=O)(=O)C=C2)c1c2ccccc2nc2ccccc12
IC50 (PANC-1): > 10 µM
IC50 (MCF7): > 10 µM
IC50 (MDA-MB-231 [1]): > 10 µM
IC50 (ASPC1): > 10 µM

O=C(Nc1ccc2c(c1)S(=O)(=O)C=C2)c1cc(-c2ccccc2)nc(-c2ccccc2)c1
IC50 (PANC-1): 0.31 µM
IC50 (MCF7): 0.65 µM
IC50 (MDA-MB-231 [1]): 0.45 µM
IC50 (ASPC1): 0.12 µM

O=C(Nc1ccc2c(c1)S(=O)(=O)C=C2)c1ccnc2ccccc12
IC50 (PANC-1): 7.92 µM
IC50 (MCF7): 2.97 µM
IC50 (MDA-MB-231 [1]): 6.21 µM
IC50 (ASPC1): 6.97 µM

O=C(Nc1ccc2c(c1)S(=O)(=O)C=C2)c1cc(-c2ccccc2)nc2ccccc12
viability at 5 µM (MDA-MB-231 [2]): 19.5%
Activity (MDA-MB-231 [3]): Dose-dependent effect
Activity (MDA-MB-231 [4]): 27.5%
Activity (MDA-MB-231 [5]): 16.5%
IC50 (PANC-1): 0.26 µM
Activity (MDA-MB-231 [6]): 21.9%
inhibition [7]: Active
Activity (MDA-MB-231 [8]): 51.5%
inhibition [9]: Active
Activity (MDA-MB-231 [10]): 66.12%
Activity (MDA-MB-231 [11]): 9.26%
Activity (MDA-MB-231 [12]): 13.32%
viability at 2.5 µM (MDA-MB-231 [13]): 57.8%
IC50 (MCF7): 0.1 µM
Activity (MDA-MB-231 [14]): Dose-dependent effect
inhibition [15]: 65%
inhibition [16]: Active
IC50 (MDA-MB-231 [1]): 0.29 µM
Activity (MDA-MB-231 [17]): 28.53%
Activity (MDA-MB-231 [18]): 0.14%
inhibition [19]: Active
Activity (MDA-MB-231 [20]): 14.21%
Activity (MDA-MB-231 [21]): 0.67%
IC50 (ASPC1): 1.25 µM
Activity (MDA-MB-231 [22]): 0.32%
Activity (MDA-MB-231 [23]): 27.6%
Activity (MDA-MB-231 [24]): 25.8%
Activity (MDA-MB-231 [25]): 34.1%
Activity (MDA-MB-231 [26]): Active
Activity (MDA-MB-231 [27]): 26.2%
viability at 1 µM (MDA-MB-231 [28]): 80.8%
Activity (MDA-MB-231 [29]): 43.7%
Activity (MDA-MB-231 [30]): Active
Activity (Mus musculus): Non-toxic
Activity (MDA-MB-231 [31]): 9.31%

C[C@H](NC(=O)c1cc(-c2ccccc2)nc2ccccc12)c1ccccc1
IC50 (PANC-1): > 10 µM
IC50 (MCF7): 2.24 µM
IC50 (MDA-MB-231 [1]): 86 µM
IC50 (ASPC1): > 10 µM

O=C(Nc1ccc2c(c1)S(=O)(=O)C=C2)c1ccncc1
IC50 (MCF7): > 10 µM
IC50 (MDA-MB-231 [1]): > 10 µM

O=C(Nc1ccc2c(c1)S(=O)(=O)C=C2)c1cc(Cl)ccc1O
IC50 (PANC-1): 2.34 µM
IC50 (MCF7): 0.91 µM
IC50 (MDA-MB-231 [1]): 1.64 µM
IC50 (ASPC1): 1.92 µM

O=C(Nc1ccc2c(c1)S(=O)(=O)C=C2)c1ccnc(-c2ccccc2)c1
IC50 (PANC-1): 3.35 µM
IC50 (MCF7): 3.78 µM
IC50 (MDA-MB-231 [1]): 1.85 µM
IC50 (ASPC1): 1.3 µM

N#C/C(=C\c1cccc(Br)n1)C(=O)Nc1ccc2c(c1)S(=O)(=O)C=C2
IC50 (PANC-1): 1.64 µM
IC50 (MCF7): 3.31 µM
IC50 (MDA-MB-231 [1]): 1.53 µM
IC50 (ASPC1): 1.54 µM

O=C(Nc1nnc(-c2ccco2)o1)c1cc(Cl)ccc1O
IC50 (PANC-1): > 10 µM
IC50 (MCF7): > 10 µM
IC50 (MDA-MB-231 [1]): > 10 µM
IC50 (ASPC1): > 10 µM

N#CCC(=O)Nc1ccc2c(c1)S(=O)(=O)C=C2
IC50 (MCF7): > 10 µM
IC50 (MDA-MB-231 [1]): > 10 µM

C[C@H](NC(=O)c1cc(Cl)ccc1O)c1ccccc1
IC50 (PANC-1): 8.44 µM
IC50 (MCF7): 0.9 µM
IC50 (MDA-MB-231 [1]): 8.88 µM
IC50 (ASPC1): 7.54 µM
